Results gathered from unrelated publications.
Compare with care: the assays were run in different laboratories.
OTUD6B: Deubiquitinase OTUD6B (OTUD6B, Homo sapiens, UniProt Q8N6M0)
TACR3: Neuromedin-K receptor (TACR3, Homo sapiens, UniProt P29371)
ADORA1: Adenosine receptor A1 (ADORA1, Homo sapiens, UniProt P30542)
MMP7: Matrilysin (MMP7, Homo sapiens, UniProt P09237)

| SMILES | target | assay | setting | inhibition |
| --- | --- | --- | --- | --- |
| C#Cc1n[nH]c2c(-c3cn([C@@H](C)c4ccccc4)c(=O)[nH]c3=O)cc(F)cc12 | Tyrosine-protein kinase receptor UFO (AXL, Homo sapiens, UniProt P30530) | enzyme activity, inhibitor | 0.1 µM | 41.4% |
| CCOC(=O)c1ccc(OC(=O)CCCCCNC(=N)N)cc1 | OTUD6B | enzyme activity, inhibitor | 10 µM | 3% |
| CN(CCN1CCC(OC(=O)Nc2ccccc2-c2ccccc2)CC1)C(=O)c1ccc(CN2CCC(C(N)=O)CC2)cc1 | TACR3 | ligand displacement, radioligand | 1 µM | 1% |
| COCCN(CCOC)C(=O)[C@@]12C[C@@H]1[C@@H](n1cnc3c(NC(C4CC4)C4CC4)nc(Cl)nc31)[C@H](O)[C@@H]2O | ADORA1 | ligand displacement, radioligand | 10 µM | 34% |
| C[C@H](C(=O)N[C@H]1COc2ccccc2[C@@H]1S(C)(=O)=O)c1ccc(F)cc1 | MMP7 | enzyme activity, inhibitor | 10 µM | -6% |
| N=C(N)c1ccc2cc(OC(=O)c3ccc(N=C(N)N)cc3)ccc2c1 | OTUD6B | enzyme activity, inhibitor | 10 µM | 9% |
| c1ccc(C(NCCNC(c2ccccc2)c2ccccc2)c2ccccc2)cc1 | MMP7 | enzyme activity, inhibitor | 10 µM | -5% |
| CNC(=O)[C@H](Cc1ccccc1)NC(=O)[C@H](CC(C)C)[C@H](CSc1cccs1)C(=O)NO | MMP7 | enzyme activity, inhibitor | 10 nM | 94% |
| CCN(CC)CCCC[C@H](NC(=O)[C@H](CC(C)C)NC(=O)[C@H](C)NC(=O)[C@H](Cc1ccccc1)NC(=O)c1ccc(C(C)(C)C)cc1)C(=O)N[C@@H](CO)C(=O)OC | TACR3 | ligand displacement, radioligand | 10 µM | 8% |
| C#Cc1n[nH]c2c(-c3cn(C(C)c4ccccn4)c(=O)[nH]c3=O)cc(F)cc12 (stereo not drawn) | Dual specificity protein kinase CLK1 (CLK1, Homo sapiens, UniProt P49759) | enzyme activity, inhibitor | 1 µM | 3.7% |
| Cn1cc(-c2cccc(N3CCc4c(sc5c4CC(C)(C)C5)C3=O)c2CO)cc(Nc2ccncn2)c1=O | Inhibitor of nuclear factor kappa-B kinase subunit alpha (CHUK, Homo sapiens, UniProt O15111) | enzyme activity, inhibitor | 1 µM | -5% |
| O[C@H]1[C@H](n2cnc3c(NC(C4CCCC4)C4CCCC4)nc(Cl)nc32)[C@H]2C[C@@]2(CSc2ccccc2F)[C@H]1O | ADORA1 | ligand displacement, radioligand | 10 µM | -6% |
| COc1cc(Nc2ncc(F)c(Nc3ccc4c(n3)NC(=O)C(C)(C)O4)n2)cc(OC)c1OC | Mitogen-activated protein kinase kinase kinase kinase 3 (MAP4K3, Homo sapiens, UniProt Q8IVH8) | binding, competition with immobilised ligand | 10 µM | 52% |
| CN(C)C(=O)COC(=O)Cc1ccc(OC(=O)c2ccc(NC(=N)N)cc2)cc1 | Ubiquitin carboxyl-terminal hydrolase 5 (USP5, Homo sapiens, UniProt P45974) | enzyme activity, inhibitor | 10 µM | 1% |
| O[C@H]1[C@H](n2cnc3c(NC(C4CCCCC4)C4CCCCC4)nc(Cl)nc32)[C@H]2C[C@@]2(CCl)[C@H]1O | ADORA1 | ligand displacement, radioligand | 10 µM | 63% |
